Laboratory results taken from ChEMBL document CHEMBL1135601, “Synthesis and biolocalization of water-soluble sapphyrins” (J Med Chem, 2002).

Key:
[1] = Biodistribution after day 1 in mouse spleen; type: ADME, organism-based
How it was run: (§1)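 Female outbred CD-1 nude mice (18-20 g) bearing subcutaneous human pancreatic adenocarcinoma UB 290896 (2 × 2 mm pieces, right flank; used at tumor diameter 4.5-5.5 mm). Aqueous solution (∼1 mmol L-1) given subcutaneously at 15 µmol kg-1 per day for 3 days. Mice killed 1, 3, 6 or 9 days after the last injection. Five mice per time point, plus 5 noninjected controls.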

[2] = Biodistribution after day 3 in mouse brain; type: ADME, organism-based; how it was run: as §1
[3] = Biodistribution after day 1 in mouse muscle; type: ADME, organism-based, Muscle tissue; how it was run: as §1
[4] = Biodistribution after day 3 in mouse blood; type: ADME, organism-based; how it was run: as §1
[5] = Biodistribution after day 6 in mouse lung; type: ADME, organism-based; how it was run: as §1
[6] = Biodistribution after day 6 in mouse heart; type: ADME, organism-based; how it was run: as §1
[7] = Biodistribution after day 3 in mouse spleen; type: ADME, organism-based; how it was run: as §1
[8] = Biodistribution after day 6 in mouse kidney; type: ADME, organism-based; how it was run: as §1
[9] = Biodistribution after day 6 in mouse liver; type: ADME, organism-based; how it was run: as §1
[10] = Biodistribution after day 3 in mouse muscle; type: ADME, organism-based, Muscle tissue; how it was run: as §1
[11] = Biodistribution after day 3 in mouse liver; type: ADME, organism-based; how it was run: as §1
[12] = Biodistribution after day 1 in mouse heart; type: ADME, organism-based; how it was run: as §1
[13] = Biodistribution after day 6 in mouse brain; type: ADME, organism-based; how it was run: as §1
[14] = Biodistribution after day 6 in mouse spleen; type: ADME, organism-based; how it was run: as §1
[15] = Biodistribution after day 1 in mouse blood; type: ADME, organism-based; how it was run: as §1
[16] = Biodistribution after day 6 in mouse muscle; type: ADME, organism-based, Muscle tissue; how it was run: as §1
[17] = Biodistribution after day 1 in mouse brain; type: ADME, organism-based; how it was run: as §1
[18] = Biodistribution after day 1 in mouse kidney; type: ADME, organism-based; how it was run: as §1
[19] = Biodistribution after day 1 in mouse lung; type: ADME, organism-based; how it was run: as §1
[20] = Biodistribution after day 1 in mouse tumor; type: ADME, organism-based; how it was run: as §1
[21] = Biodistribution after day 3 in mouse heart; type: ADME, organism-based; how it was run: as §1
[22] = Biodistribution after day 3 in mouse kidney; type: ADME, organism-based; how it was run: as §1
[23] = Biodistribution after day 1 in mouse liver; type: ADME, organism-based; how it was run: as §1
[24] = Biodistribution after day 3 in mouse lung; type: ADME, organism-based; how it was run: as §1
[25] = Biodistribution after day 6 in mouse tumor; type: ADME, organism-based; how it was run: as §1
[26] = Biodistribution after day 6 in mouse blood; type: ADME, organism-based; how it was run: as §1
[27] = Biodistribution after day 3 in mouse tumor; type: ADME, organism-based; how it was run: as §1
[28] = Biodistribution after day 9 in mouse tumor; type: ADME, organism-based; how it was run: as §1
[29] = Biodistribution after day 9 in mouse spleen; type: ADME, organism-based; how it was run: as §1
[30] = Biodistribution after day 9 in mouse brain; type: ADME, organism-based; how it was run: as §1
[31] = Biodistribution after day 9 in mouse heart; type: ADME, organism-based; how it was run: as §1
[32] = Biodistribution after day 9 in mouse liver; type: ADME, organism-based; how it was run: as §1
[33] = Biodistribution after day 9 in mouse kidney; type: ADME, organism-based; how it was run: as §1
[34] = Biodistribution after day 9 in mouse blood; type: ADME, organism-based; how it was run: as §1
[35] = Biodistribution after day 9 in mouse lung; type: ADME, organism-based; how it was run: as §1
[36] = Biodistribution after day 9 in mouse muscle; type: ADME, organism-based, Muscle tissue; how it was run: as §1

| concentration at 1 day [1] | concentration at 3 day [2] | concentration at 1 day [3] | concentration at 3 day [4] | concentration at 6 day [5] | concentration at 6 day [6] | concentration at 3 day [7] | concentration at 6 day [8] | concentration at 6 day [9] | concentration at 3 day [10] | concentration at 3 day [11] | concentration at 1 day [12] | concentration at 6 day [13] | concentration at 6 day [14] | concentration at 1 day [15] | concentration at 6 day [16] | concentration at 1 day [17] | concentration at 1 day [18] | concentration at 1 day [19] | concentration at 1 day [20] | Compound | other results |
| --- | --- | --- | --- | --- | --- | --- | --- | --- | --- | --- | --- | --- | --- | --- | --- | --- | --- | --- | --- | --- | --- |
| 1290 ng/g | 270 ng/g | 1020 ng/g | 900 ng/g | 710 ng/g | 760 ng/g | 1390 ng/g | 460 ng/g | 1200 ng/g | 760 ng/g | 1500 ng/g | 950 ng/g | 290 ng/g | 960 ng/g | 500 ng/g | 710 ng/g | 240 ng/g | 440 ng/g | 480 ng/g | 109000 ng/g | CCc1c(CC)c2cc3nc(cc4[nH]c(c(C)c4CC)c4[nH]c(cc5nc(cc1[nH]2)C(CCC(=O)N(CCO)CCO)=C5C)c(CC)c4C)C(C)=C3CCC(=O)N(CCO)CCO [SAPPHYRIN] | concentration at 3 day [21]: 960 ng/g; concentration at 3 day [22]: 330 ng/g; concentration at 1 day [23]: 1420 ng/g; concentration at 3 day [24]: 710 ng/g; concentration at 6 day [25]: 130000 ng/g; concentration at 6 day [26]: 500 ng/g; concentration at 3 day [27]: 220000 ng/g |
| 1300 ng/g | 5000 ng/g | 1900 ng/g | 3020 ng/g | 7000 ng/g | 9200 ng/g | 11000 ng/g | 3800 ng/g | 4200 ng/g | 29000 ng/g | 25000 ng/g | 2000 ng/g | 2400 ng/g | 3300 ng/g | 1690 ng/g | 45000 ng/g | 500 ng/g | 640 ng/g | 1700 ng/g | 4200 ng/g | CCC1=C(CC)c2cc3[nH]c(cc4[nH]c(c(C)c4CC)c4[nH]c(cc5nc(cc1n2)C(CCC(=O)NCCOCCOCCN)=C5C)c(CC)c4C)c(C)c3CCC(=O)NCCOCCOCCN | concentration at 3 day [21]: 15500 ng/g; concentration at 3 day [22]: 6800 ng/g; concentration at 1 day [23]: 210 ng/g; concentration at 3 day [24]: 19000 ng/g; concentration at 6 day [25]: 51000 ng/g; concentration at 6 day [26]: 2450 ng/g; concentration at 3 day [27]: 114000 ng/g |
| 3600 ng/g | 770 ng/g | 8000 ng/g | 2000 ng/g | 6000 ng/g | 6400 ng/g | 7800 ng/g | 1500 ng/g | 370 ng/g | 21000 ng/g | 430 ng/g | 5400 ng/g | 750 ng/g | 8000 ng/g | 1440 ng/g | 17000 ng/g | 550 ng/g | 1100 ng/g | 4900 ng/g | 32000 ng/g | CCc1c(CC)c2cc3nc(cc4[nH]c(c(C)c4CC)c4[nH]c(cc5nc(cc1[nH]2)C(CCC(=O)NC1C(O)OC(CO)C(O)C1O)=C5C)c(CC)c4C)C(C)=C3CCC(=O)NC1C(O)OC(CO)C(O)C1O (stereo not given) | concentration at 9 day [28]: 23000 ng/g; concentration at 9 day [29]: 9700 ng/g; concentration at 9 day [30]: 520 ng/g; concentration at 9 day [31]: 6000 ng/g; concentration at 9 day [32]: 470 ng/g; concentration at 3 day [21]: 9000 ng/g; concentration at 9 day [33]: 2800 ng/g; concentration at 9 day [34]: 1500 ng/g; concentration at 3 day [22]: 1900 ng/g; concentration at 9 day [35]: 8000 ng/g; concentration at 1 day [23]: 290 ng/g; concentration at 3 day [24]: 8000 ng/g; concentration at 6 day [25]: 330000 ng/g; concentration at 9 day [36]: 11000 ng/g; concentration at 6 day [26]: 2200 ng/g; concentration at 3 day [27]: 66000 ng/g |
| 22000 ng/g | 410 ng/g | 3500 ng/g | 900 ng/g | 1400 ng/g | 1700 ng/g | 16000 ng/g | 4300 ng/g | 1320 ng/g | 4200 ng/g | 800 ng/g | 2700 ng/g | 320 ng/g | 12000 ng/g | 1090 ng/g | 5100 ng/g | 420 ng/g | 700 ng/g | 2000 ng/g | 34000 ng/g | C=CC1=C(C)c2cc3nc(cc4[nH]c(cc5[nH]c(cc1n2)c(C)c5CCC(=O)NC1C(O)OC(CO)C(O)C1O)c(CCC(=O)NC1C(O)OC(CO)C(O)C1O)c4C)C(C=C)=C3C (stereo not given) [PORPHYRIN] | concentration at 9 day [28]: 37000 ng/g; concentration at 9 day [29]: 9000 ng/g; concentration at 9 day [30]: 370 ng/g; concentration at 9 day [31]: 2400 ng/g; concentration at 9 day [32]: 960 ng/g; concentration at 3 day [21]: 1450 ng/g; concentration at 9 day [33]: 510 ng/g; concentration at 9 day [34]: 800 ng/g; concentration at 3 day [22]: 3100 ng/g; concentration at 9 day [35]: 2300 ng/g; concentration at 1 day [23]: 1100 ng/g; concentration at 3 day [24]: 1700 ng/g; concentration at 6 day [25]: 260000 ng/g; concentration at 9 day [36]: 3600 ng/g; concentration at 6 day [26]: 980 ng/g; concentration at 3 day [27]: 131000 ng/g |
| 4600 ng/g | 4300 ng/g | 10000 ng/g | 9300 ng/g | 19000 ng/g | 4800 ng/g | 11000 ng/g | 52000 ng/g | 16000 ng/g | 9300 ng/g | 61000 ng/g | 8000 ng/g | 4300 ng/g | 14000 ng/g | 7000 ng/g | 3400 ng/g | 2700 ng/g | 3100 ng/g | 13000 ng/g | 22000 ng/g | CCc1c(CC)c2cc3nc(cc4[nH]c(c(C)c4CC)c4[nH]c(cc5nc(cc1[nH]2)C(CCC(=O)NCCOCCOCCO)=C5C)c(CC)c4C)C(C)=C3CCC(=O)NCCOCCOCCO | concentration at 3 day [21]: 7800 ng/g; concentration at 3 day [22]: 59000 ng/g; concentration at 1 day [23]: 14000 ng/g; concentration at 3 day [24]: 11000 ng/g; concentration at 6 day [25]: 180000 ng/g; concentration at 6 day [26]: 3400 ng/g; concentration at 3 day [27]: 130000 ng/g |
| 4100 ng/g | 400 ng/g | 3600 ng/g | 3400 ng/g | 3200 ng/g | 5200 ng/g | 8000 ng/g | 1700 ng/g | 10000 ng/g | 36000 ng/g | 13000 ng/g | 3100 ng/g | 160 ng/g | 3900 ng/g | 950 ng/g | 22000 ng/g | 870 ng/g | 2800 ng/g | 2500 ng/g | 58000 ng/g | CCc1c(CC)c2cc3nc(cc4[nH]c(c(C)c4CC)c4[nH]c(cc5nc(cc1[nH]2)C(CCC(=O)NCCN(CCN)CCN)=C5C)c(CC)c4C)C(C)=C3CCC(=O)NCCN(CCN)CCN | concentration at 3 day [21]: 10700 ng/g; concentration at 3 day [22]: 5700 ng/g; concentration at 1 day [23]: 1030 ng/g; concentration at 3 day [24]: 13000 ng/g; concentration at 6 day [25]: 49000 ng/g; concentration at 6 day [26]: 1170 ng/g; concentration at 3 day [27]: 89000 ng/g |
